Active and inactive are the calls of the source. The calls are words filed in the database; no cut-off is given here.
How the values were obtained:
[1] = molecular target: T1, Bromodomain-containing protein 4 (Homo sapiens, UniProt O60885); assay: Inhibition of GST-tagged BRD4 bromodomain (unknown origin) using biotinylated histone H4KAc peptide (1 to 21 residues) as substrate by HTRF assay
HCT-116 [2] = assay: Antiproliferative activity against human HCT116 cells assessed as reduction in cell viability measured after 24 to 48 hrs by MTT assay; type: functional, cell-based
[3] = molecular target: T1, Bromodomain-containing protein 4; assay: Inhibition of BRD4 in human HCT116 cells assessed as induction of autophagy by measuring p62 degradation at 2 uM measured after 24 hrs by Western blot analysis; type: cell-based
Outline: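 HCT-116 cells incubated 24 h with test agent at 2.0 µM, alongside 0.5 µM and 10 µM comparator treatments; LC3 and p62 protein detected by western blot.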

Mus musculus [4] = assay: Induction of autophagy in BALB/cAnNCrl mouse xenografted with human HCT116 cells assessed as increase in LC3-II level in tumor tissue at 30 mg/kg, po administered on day 1 to day 19 measured on day 19 by immunohistochemical analysis; type: functional, organism-based
Outline: (§1)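 HCT-116 xenograft mice were dosed orally at 15 or 30 mg/kg, or 30 mg/kg for reference agents, for 19 days, with vehicle or saline controls. Tumor sections were stained for Ki-67, c-Myc, Ac-H3, BRD4, LC3-II, LIFR and p-STAT3 by immunohistochemistry, and TUNEL staining was used as the apoptosis marker.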

[5] = molecular target: T1, Bromodomain-containing protein 4; assay: Inhibition of BRD4 in human HCT116 cells assessed as activation of IL6-JAK-STAT signaling pathway by measuring increase in IL6 mRNA level at 2 uM after 24 hrs by RT-PCR analysis; type: cell-based
Outline: (§2)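 HCT-116 cells were incubated for 24 hours with the test agents at 0.5, 2.0 or 10 μM. IL6, OSM, LIF and CTF1 mRNA levels were then measured.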

[6] = molecular target: T1, Bromodomain-containing protein 4; assay: Inhibition of BRD4 in human HCT116 cells assessed as activation of IL6-JAK-STAT signaling pathway by measuring increase in OSM mRNA level at 2 uM after 24 hrs by RT-PCR analysis; type: cell-based; outline: as §2
[7] = molecular target: T1, Bromodomain-containing protein 4; assay: Inhibition of BRD4 in human HCT116 cells assessed as activation of IL6-JAK-STAT signaling pathway by measuring increase in LIF mRNA level at 2 uM after 24 hrs by RT-PCR analysis; type: cell-based; outline: as §2
[8] = molecular target: T1, Bromodomain-containing protein 4; assay: Inhibition of BRD4 in human HCT116 cells assessed as activation of IL6-JAK-STAT signaling pathway by measuring increase in CTF1 mRNA level at 2 uM after 24 hrs by RT-PCR analysis; type: cell-based; outline: as §2
[9] = molecular target: T1, Bromodomain-containing protein 4; assay: Inhibition of BRD4 in human HCT116 cells assessed as induction of autophagy by measuring LC3-I cleavage to LC3-II at 2 uM measured after 24 hrs by Western blot analysis; type: cell-based
Outline: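 HCT-116 cells were treated for 24 hours with 0.5 μM, 2.0 μM or 10 μM agents. LC3 (LC3-I to LC3-II conversion) and p62 were then detected by western blot.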

SW-620 = assay: Antiproliferative activity against human SW620 cells assessed as reduction in cell viability measured after 24 to 48 hrs by MTT assay; type: functional, cell-based
DLD-1 = assay: Antiproliferative activity against human DLD1 cells assessed as reduction in cell viability measured after 24 to 48 hrs by MTT assay; type: functional, cell-based
HCT-116 [10] = assay: Effect on histone H3 expression level in human HCT116 cells measured after 24 hrs by Western blot analysis; type: functional, cell-based
HCT-116 [11] = assay: Decrease in BRD4 expression in human HCT116 cells incubated for 24 hrs by western blot analysis; type: functional, cell-based
Mus musculus [12] = assay: Increase in LIFR expression in tumor tissue of BALB/cAnNCrl mouse xenografted with human HCT116 cells at 30 mg/kg, po administered on day 1 to day 19 measured on day 19 by immunohistochemical analysis; type: functional, organism-based; outline: as §1
Mus musculus [13] = assay: Increase in phosphorylated STAT3 expression in tumor tissue of BALB/cAnNCrl mouse xenografted with human HCT116 cells at 30 mg/kg, po administered on day 1 to day 19 measured on day 19 by immunohistochemical analysis; type: functional, organism-based; outline: as §1
Histone deacetylase 7 = molecular target: T2, Histone deacetylase 7 (Homo sapiens, UniProt Q8WUI4); assay: Inhibition of HDAC7 (unknown origin) using biotinylated histone H3 KAc peptide (1 to 21 residues) as substrate by HTRF assay
T2 sequence (Q8WUI4 whole entry): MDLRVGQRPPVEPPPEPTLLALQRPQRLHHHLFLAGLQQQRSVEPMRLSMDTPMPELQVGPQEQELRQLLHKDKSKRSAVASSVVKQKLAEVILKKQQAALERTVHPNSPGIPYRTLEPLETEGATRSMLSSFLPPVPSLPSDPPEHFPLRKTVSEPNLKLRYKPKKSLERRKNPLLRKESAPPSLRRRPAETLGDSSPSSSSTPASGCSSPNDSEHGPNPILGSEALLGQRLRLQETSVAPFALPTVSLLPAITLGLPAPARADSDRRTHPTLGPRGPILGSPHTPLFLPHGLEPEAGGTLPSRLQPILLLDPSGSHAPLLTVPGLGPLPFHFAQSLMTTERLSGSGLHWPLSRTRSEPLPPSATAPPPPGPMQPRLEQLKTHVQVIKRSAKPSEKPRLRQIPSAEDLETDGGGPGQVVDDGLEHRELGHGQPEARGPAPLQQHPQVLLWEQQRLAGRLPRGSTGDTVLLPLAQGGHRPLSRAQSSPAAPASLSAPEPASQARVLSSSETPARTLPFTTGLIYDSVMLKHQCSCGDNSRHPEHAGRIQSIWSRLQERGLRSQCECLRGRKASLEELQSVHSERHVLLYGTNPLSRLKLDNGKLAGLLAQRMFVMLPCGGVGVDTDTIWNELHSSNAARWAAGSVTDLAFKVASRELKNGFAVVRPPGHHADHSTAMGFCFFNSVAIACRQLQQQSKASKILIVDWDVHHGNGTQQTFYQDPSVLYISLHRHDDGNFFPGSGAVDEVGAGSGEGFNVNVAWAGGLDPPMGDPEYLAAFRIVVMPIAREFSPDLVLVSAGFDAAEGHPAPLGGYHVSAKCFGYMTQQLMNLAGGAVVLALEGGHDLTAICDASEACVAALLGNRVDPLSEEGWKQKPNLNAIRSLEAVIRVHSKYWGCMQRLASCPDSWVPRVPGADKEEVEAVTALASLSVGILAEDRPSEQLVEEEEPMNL

[14] = molecular target: T3, Protein deacetylase HDAC6 (Homo sapiens, UniProt Q9UBN7); assay: Inhibition of HDAC6 (unknown origin) using biotinylated histone H3 KAc peptide (1 to 21 residues) as substrate by HTRF assay
T3 sequence (Q9UBN7 whole entry): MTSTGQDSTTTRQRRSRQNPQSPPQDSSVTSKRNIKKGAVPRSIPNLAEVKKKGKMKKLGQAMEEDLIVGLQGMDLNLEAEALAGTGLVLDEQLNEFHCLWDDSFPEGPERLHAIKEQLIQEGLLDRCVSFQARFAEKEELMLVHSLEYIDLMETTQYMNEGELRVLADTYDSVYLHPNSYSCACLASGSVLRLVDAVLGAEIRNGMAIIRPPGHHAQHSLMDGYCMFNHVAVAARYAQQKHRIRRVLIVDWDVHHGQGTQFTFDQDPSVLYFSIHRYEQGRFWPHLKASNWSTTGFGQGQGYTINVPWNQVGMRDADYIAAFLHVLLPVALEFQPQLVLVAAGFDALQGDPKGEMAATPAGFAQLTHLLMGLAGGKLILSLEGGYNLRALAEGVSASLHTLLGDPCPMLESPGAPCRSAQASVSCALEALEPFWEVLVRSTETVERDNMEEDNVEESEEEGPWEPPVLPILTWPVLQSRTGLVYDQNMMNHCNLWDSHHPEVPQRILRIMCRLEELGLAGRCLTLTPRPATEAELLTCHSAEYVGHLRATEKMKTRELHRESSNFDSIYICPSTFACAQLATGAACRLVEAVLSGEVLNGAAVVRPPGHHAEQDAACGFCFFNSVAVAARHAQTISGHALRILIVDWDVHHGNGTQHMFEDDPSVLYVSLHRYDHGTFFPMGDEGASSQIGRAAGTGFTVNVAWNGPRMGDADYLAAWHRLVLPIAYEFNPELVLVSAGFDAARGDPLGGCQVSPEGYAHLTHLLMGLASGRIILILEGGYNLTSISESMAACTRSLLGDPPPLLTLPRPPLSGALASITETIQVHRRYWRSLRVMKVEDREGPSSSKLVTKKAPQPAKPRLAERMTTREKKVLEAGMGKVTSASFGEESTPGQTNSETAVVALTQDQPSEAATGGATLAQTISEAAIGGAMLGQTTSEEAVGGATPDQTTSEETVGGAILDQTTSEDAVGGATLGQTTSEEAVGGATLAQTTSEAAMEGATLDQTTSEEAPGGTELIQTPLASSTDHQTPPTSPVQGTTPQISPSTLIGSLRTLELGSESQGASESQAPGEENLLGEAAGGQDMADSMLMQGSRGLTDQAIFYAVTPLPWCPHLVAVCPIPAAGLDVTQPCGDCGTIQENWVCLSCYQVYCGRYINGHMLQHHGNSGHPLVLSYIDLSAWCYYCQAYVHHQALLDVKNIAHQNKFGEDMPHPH

Histone deacetylase 2 = Histone deacetylase 2 (Homo sapiens, UniProt Q92769)
Histone deacetylase 2, sequence (Q92769 whole entry): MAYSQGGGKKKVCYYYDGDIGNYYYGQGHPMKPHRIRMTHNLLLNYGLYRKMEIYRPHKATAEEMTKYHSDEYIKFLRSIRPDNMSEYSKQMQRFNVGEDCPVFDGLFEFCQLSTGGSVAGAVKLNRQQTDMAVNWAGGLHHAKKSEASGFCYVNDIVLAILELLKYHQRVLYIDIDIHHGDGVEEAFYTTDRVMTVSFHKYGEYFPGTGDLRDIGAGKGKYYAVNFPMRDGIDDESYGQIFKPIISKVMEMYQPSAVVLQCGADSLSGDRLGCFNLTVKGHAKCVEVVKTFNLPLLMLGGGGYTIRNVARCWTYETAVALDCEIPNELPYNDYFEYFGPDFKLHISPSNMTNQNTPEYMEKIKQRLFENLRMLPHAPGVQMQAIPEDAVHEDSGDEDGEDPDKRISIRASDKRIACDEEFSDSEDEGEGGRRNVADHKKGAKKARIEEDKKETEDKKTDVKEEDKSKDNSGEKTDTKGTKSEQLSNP

Structure (SMILES): Cc1cc(-c2nc3sc4c(c3c(=O)[nH]2)CCN(C)C4)cc(C)c1O
- IC50 [1]: 0.85 µM
- IC50 (HCT-116 [2]): 1.33 µM
- inhibition [3]: Active
- Activity (Mus musculus [4]): Active
- inhibition [5]: inactive
- inhibition [6]: inactive
- inhibition [7]: inactive
- inhibition [8]: inactive
- inhibition [9]: Active

Structure (SMILES): COc1cc(OC)c2c(=O)[nH]c(-c3cc(C)c(OCCO)c(C)c3)nc2c1 [APABETALONE]
- IC50 (HCT-116 [2]): 12.8 µM
- IC50 (SW-620): > 10 µM
- IC50 (DLD-1): > 10 µM
- Activity (HCT-116 [10]): inactive
- inhibition (HCT-116 [11]): Active

Structure (SMILES): O=C(CCCCCCC(=O)Nc1ccccc1)NO
- Activity (HCT-116 [10]): inactive
- Activity (Mus musculus [12]): Active
- Activity (Mus musculus [13]): Active

Structure (SMILES): Cc1noc(C)c1-c1nc2sc3c(c2c(=O)[nH]1)CCN(CCCCCC(=O)NO)C3
- IC50 [1]: > 10 µM
- IC50 (HCT-116 [2]): 15.3 µM
- IC50 (SW-620): 8.47 µM
- IC50 (DLD-1): 16.8 µM
- IC50 (Histone deacetylase 7): > 10 µM
- IC50 [14]: 0.156 µM
- IC50 (Histone deacetylase 2): 0.135 µM

Structure (SMILES): Cc1noc(C)c1-c1nc2sc3c(c2c(=O)[nH]1)CCN(CC(=O)Nc1ccccc1N)C3
- IC50 [1]: > 10 µM
- IC50 (HCT-116 [2]): 28.3 µM
- IC50 (SW-620): 15.2 µM
- IC50 (DLD-1): 15.2 µM
- IC50 (Histone deacetylase 7): > 10 µM
- IC50 [14]: 0.391 µM
- IC50 (Histone deacetylase 2): 0.352 µM

Structure (SMILES): Cc1cc(-c2nc3sc4c(c3c(=O)[nH]2)CCN(C)C4)cc(C)c1OCc1cccc(C(=O)Nc2ccccc2N)c1
- IC50 [1]: 3.48 µM
- IC50 (HCT-116 [2]): 4.53 µM
- IC50 (SW-620): > 10 µM
- IC50 (DLD-1): > 10 µM
- IC50 (Histone deacetylase 7): > 10 µM
- IC50 [14]: > 10 µM
- IC50 (Histone deacetylase 2): 0.86 µM

Structure (SMILES): Cc1noc(C)c1-c1nc2sc3c(c2c(=O)[nH]1)CCN(CCCCCC(=O)Nc1ccccc1N)C3
- IC50 [1]: > 10 µM
- IC50 (HCT-116 [2]): 15.2 µM
- IC50 (SW-620): 11.1 µM
- IC50 (DLD-1): 14.8 µM
- IC50 (Histone deacetylase 7): > 10 µM
- IC50 [14]: 0.196 µM
- IC50 (Histone deacetylase 2): 0.112 µM

Structure (SMILES): Cc1noc(C)c1-c1nc2sc3c(c2c(=O)[nH]1)CCN(CC(=O)NO)C3
- IC50 [1]: > 10 µM
- IC50 (HCT-116 [2]): 22.8 µM
- IC50 (SW-620): 19.6 µM
- IC50 (DLD-1): 22.6 µM
- IC50 (Histone deacetylase 7): > 10 µM
- IC50 [14]: 0.455 µM
- IC50 (Histone deacetylase 2): 0.489 µM

Structure (SMILES): Cc1cc(-c2nc3sc4c(c3c(=O)[nH]2)CCN(C)C4)cc(C)c1OCc1ccc(C(=O)NO)cc1
- IC50 [1]: 1.77 µM
- IC50 (HCT-116 [2]): 1.07 µM
- IC50 (SW-620): 3.87 µM
- IC50 (DLD-1): 6.24 µM
- IC50 (Histone deacetylase 7): > 10 µM
- IC50 [14]: 0.188 µM
- IC50 (Histone deacetylase 2): 0.105 µM

Reference: ChEMBL document CHEMBL4342471, “Discovery of Thieno[2,3-d]pyrimidine-Based Hydroxamic Acid Derivatives as Bromodomain-Containing Protein 4/Histone Deacetylase Dual Inhibitors Induce Autophagic Cell Death in Colorectal Carcinoma Cells” (J Med Chem, 2020)
